Test results from ChEMBL document CHEMBL1144182, “Antimicrobial and cytotoxic arylazoenamines. Part III: antiviral activity of selected classes of arylazoenamines” (Bioorg Med Chem, 2008).
Active and inactive are the calls of the source. The rule behind the calls is not given here.

Key:
[1] = Cytotoxicity against mock-infected human MT4 cells assessed as reduction in cell viability after 96 hrs by MTT assay; type: cell-based
How it was run: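 Exponentially growing MT-4 cells seeded at 1 × 10^5 cells/mL in RPMI-1640 with 10% FCS, penicillin and streptomycin, with or without serial compound dilutions. Incubated at 37 °C, 5% CO2; viability read by MTT after 96 h. CC50 is the concentration reducing mock-infected cell viability by 50%.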

[2] = Cytotoxicity against mock-infected MDBK cells assessed as reduction in cell viability after 96 hrs by MTT assay; type: cell-based, Bos taurus; details: cattle
How it was run: (§1)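 Cytotoxicity run in parallel with the antiviral assays. MDBK seeded at 6 × 10^5 and BHK at 1 × 10^6 cells/mL in maintenance medium with or without serial compound dilutions. Incubated 48–96 h at 37 °C, 5% CO2, then viability read by MTT. CC50 is the concentration reducing mock-infected cell viability by 50%.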

[3] = system: Bovine viral diarrhea virus 1; assay: Antiviral activity against BVDV infected in MDBK cells assessed as protection against virus-induced cytopathogenicity after 4 days by MTT assay; type: functional, organism-based; details: Bovine viral diarrhea virus isolates and strains, 96 h
How it was run: (§2)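 MDBK (BVDV) or BHK-21 (YFV) cells were seeded at 3 × 10^4 or 5 × 10^4 cells/well respectively and grown overnight to confluent monolayers at 37 °C in 5% CO2. Monolayers were infected at m.o.i. 0.01 in serum-free medium. After 1 h, MEM Earle's with 1% FCS was added, with or without serial compound dilutions. After 3–4 days at 37 °C, viability was read by MTT. EC50 was taken as 50% protection from virus-induced cytopathogenicity.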

[4] = Cytotoxicity against mock-infected BHK cells assessed as reduction in cell viability after 96 hrs by MTT assay; type: cell-based, Mesocricetus auratus; details: hamster; how it was run: as §1
[5] = system: Yellow fever virus; assay: Antiviral activity against YFV infected in BHK21 cells assessed as protection against virus-induced cytopathogenicity after 4 days by MTT assay; type: functional, organism-based; details: BHK-21, 96 h; how it was run: as §2
[6] = Cytotoxicity against mock-infected african green monkey Vero76 cells assessed as reduction in cell viability after 96 hrs by MTT assay; type: cell-based, Vero; details: chlorocebus sabaeus
[7] = system: Coxsackievirus B2; assay: Antiviral activity against CVB2 infected in Vero76 cells assessed as reduction in virus plaque formation after 4 days by MTT assay; type: functional, organism-based; details: Enterovirus B, Vero 76, 96 h
[8] = system: Respiratory syncytial virus; assay: Antiviral activity against RSV infected in Vero76 cells assessed as reduction in virus plaque formation after 4 days by MTT assay; type: functional, organism-based; details: human respiratory syncytial virus, Vero 76, 96 h
[9] = system: Poliovirus 1; assay: Antiviral activity against Sb1 virus infected in Vero76 cells assessed as reduction in virus plaque formation after 4 days by MTT assay; type: functional, organism-based; details: Enterovirus C, Sabin, Vero 76, 96 h
[10] = system: Human immunodeficiency virus 1; assay: Antiviral activity against HIV1 infected in MT4 cells assessed as virus-induced cytopathogenicity after 4 days; type: functional, organism-based
[11] = system: Vaccinia virus; assay: Antiviral activity against VV infected in Vero76 cells assessed as reduction in virus plaque formation after 4 days by MTT assay; type: functional, organism-based; details: Orthopoxvirus vaccinia; Vero 76
[12] = system: Vesicular stomatitis virus; assay: Antiviral activity against VSV infected in Vero76 cells assessed as reduction in virus plaque formation after 4 days by MTT assay; type: functional, organism-based; details: Vero 76

Compound	CC50 at 96 h [1] [µM]	CC50 at 96 h [2] [µM]	EC50 [3] [µM]	CC50 at 96 h [4] [µM]	EC50 [5] [µM]	CC50 at 96 h [6] [µM]	EC50 [7] [µM]	EC50 [8] [µM]	EC50 [9] [µM]	Activity [10]	Activity [11]	Activity [12]
Cc1ccc(/N=N/C2=CN(C)CCC2)cc1	> 100	> 100	> 100	> 100	> 100	71	> 71	> 71	25	inactive	inactive	inactive
c1ccc2c(/N=N\C3=C4CCCCN4CCC3)cccc2c1	12	> 100	6	20	> 20	90	> 90	> 90	> 90	inactive	inactive	inactive
C(=C\N1CCSCC1)/N=N/c1ccccc1	19	14	> 14	> 100	> 100	30	6	> 30	> 30	inactive	inactive	inactive
CN1CCC/C1=C\N=N\c1cccc(Br)c1	55	52	9	41	7	80	16	> 80	> 80	inactive	inactive	inactive
FC(F)(F)c1cc(/N=N\C2=C3CCCCN3CCC2)ccc1Cl	19	35	> 35	41	> 41	> 100	64	> 100	> 100	inactive	inactive	inactive
CN1CCC/C1=C\N=N\c1ccc(Br)cc1	23	> 100	11	> 100	> 100	> 100	36	20	> 100	inactive	inactive	inactive
CN1CCC/C1=C\N=N\c1cc(C(F)(F)F)cc(C(F)(F)F)c1	2	36	> 36	48	> 48	93	> 93	> 93	> 93	inactive	inactive	inactive
c1ccc2c(/N=N\C3=C4CCCN4CCC3)cccc2c1	18	91	3.5	51	> 51	90	44	> 90	> 90	inactive	inactive	inactive
Clc1ccc(N2CCN(/C=C/N=N/c3ccccc3)CC2)cc1	21	7.5	> 7.5	29	7.5	45	7	7	> 45	inactive	inactive	inactive
CN1C=C(/N=N/c2c(F)c(F)c(F)c(F)c2F)CCC1	> 100	> 100	> 100	> 100	> 100	> 100	> 100	> 100	> 100	inactive	inactive	inactive
CN1CCC/C1=C\N=N\c1ccc(F)cc1	100	59	18	80	36	75	> 75	12	> 75	inactive	inactive	inactive
CN1C=C(/N=N/c2ccc(Cl)c([N+](=O)[O-])c2)CCC1	71	61	> 61	> 100	> 100	> 100	> 100	> 100	> 100	inactive	inactive	inactive
C(=C\N1CCCCC1)/N=N/c1ccccc1	2	7	> 7	67	23	15	7	> 15	> 15	inactive	inactive	inactive
Clc1ccc2c(/N=N/C3=C4CCCCN4CCC3)ccnc2c1	15	40	5	48	> 48	85	51	> 85	> 85	inactive	inactive	inactive
O=[N+]([O-])c1cccc(/N=N\C2=C3CCCN3CCC2)c1	> 100	68	> 68	95	> 95	> 100	54	> 100	60	inactive	inactive	inactive
CN1C=C(/N=N/c2ccc(F)c(C(F)(F)F)c2)CCC1	> 100	> 100	> 100	80	> 80	70	35	> 70	> 70	inactive	inactive	inactive
Clc1ccc(/N=N\C2=C3CCCCN3CCC2)cc1	42	60	> 60	69	> 69	80	19	25	> 80	inactive	inactive	inactive
FC(F)(F)c1cc(/N=N/C2=CN(Cc3ccccc3)CCC2)ccc1Cl	43	28	≥ 28	32	22	48	4	> 48	> 48	inactive	inactive	inactive
C(=C\N1CCOCC1)/N=N/c1ccccc1	7	28	> 28	> 100	> 100	30	7	15	> 30	inactive	inactive	inactive
CN1CCC/C1=C\N=N\c1ccc(Cl)cc1	> 100	85	21	55	> 55	92	24	20	> 92	inactive	inactive	inactive
CN1C=C(/N=N/c2cccc([N+](=O)[O-])c2)CCC1	> 100	> 100	0.8	95	> 95	> 100	> 100	> 100	> 100	inactive	inactive	inactive
